The list is not random: actives were taken first. Their share in the collection is about 4.2%.
UPR XBP1 act = activators of adaptive arm of unfolded protein response (XBP1). CHO-XBP1 luciferase reporter, IRE1-XBP1 UPR activation, luminescence; percent of tunicamycin response, DMSO as zero. activation, % at 20 µM. hit rate 0.33% among 330,000;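 active = versus positive control, 20 µM dose yields 30% or more activation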
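Assay system: IRE1-XBP1 luciferase reporter CHO line. Input: 1000 cells/well. Buffer or medium: F12 with 10% serum. Doses: 20 µM, 1% DMSO. Times: overnight seeding at 37 °C, 6 h compound treatment at 37 °C. Technique: Steady-Glo luciferase glow luminescence, 10 min after reagent addition.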
TMEM16A act = mouse TMEM16A channel activation, primary screen; AID 623877; HEK293 TMEM16A/YFP-H148Q/I152L, iodide quench fluorescence; stronger effect = lower value; B-score at 10 µM; hit rate 0.3% among 340,000;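 active = fluorescence-ratio B-score plate-corrected deviation score at least 3 library SD below zero, with starting fluorescence score within 5 deviations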;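 note: channel opened by trigger with iodide after compound preincubation; score built on the fluorescence ratio of max minus min over baseline; more negative score means more quench and so TMEM16A activation or potentiation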
Target sequence (Q8BHY3 whole entry, looked up): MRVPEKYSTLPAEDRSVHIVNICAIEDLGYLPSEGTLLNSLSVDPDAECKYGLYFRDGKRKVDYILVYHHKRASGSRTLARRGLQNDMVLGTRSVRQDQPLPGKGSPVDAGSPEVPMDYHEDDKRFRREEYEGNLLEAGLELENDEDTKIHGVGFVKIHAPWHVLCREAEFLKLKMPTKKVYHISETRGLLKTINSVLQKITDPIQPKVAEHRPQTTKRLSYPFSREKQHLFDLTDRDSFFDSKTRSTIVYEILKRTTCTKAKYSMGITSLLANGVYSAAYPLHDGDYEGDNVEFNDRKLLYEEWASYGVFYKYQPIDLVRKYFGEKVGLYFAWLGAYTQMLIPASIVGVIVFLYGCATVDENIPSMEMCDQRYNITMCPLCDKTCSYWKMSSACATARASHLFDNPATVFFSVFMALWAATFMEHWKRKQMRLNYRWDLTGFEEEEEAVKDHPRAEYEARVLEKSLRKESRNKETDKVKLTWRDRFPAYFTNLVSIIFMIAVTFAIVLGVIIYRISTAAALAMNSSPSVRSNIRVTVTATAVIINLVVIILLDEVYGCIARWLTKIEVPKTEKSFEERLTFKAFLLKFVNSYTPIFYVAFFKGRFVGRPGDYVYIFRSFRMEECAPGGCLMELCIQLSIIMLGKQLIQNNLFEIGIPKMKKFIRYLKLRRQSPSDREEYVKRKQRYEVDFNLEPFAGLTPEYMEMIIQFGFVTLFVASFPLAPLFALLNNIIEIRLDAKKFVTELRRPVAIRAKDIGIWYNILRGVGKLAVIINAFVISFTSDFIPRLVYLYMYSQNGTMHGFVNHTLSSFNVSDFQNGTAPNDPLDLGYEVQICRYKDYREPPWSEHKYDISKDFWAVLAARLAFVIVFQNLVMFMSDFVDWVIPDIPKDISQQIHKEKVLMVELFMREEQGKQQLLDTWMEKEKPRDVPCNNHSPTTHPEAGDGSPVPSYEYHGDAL
UPR CHOP act = activators of apoptotic arm of unfolded protein response (CHOP) | hit rate 0.34% among 330,000 | AID 449763 | activation, % at 10 µM | CHO-CHOP luciferase reporter, UPR activation, luminescence; percent of tunicamycin response over DMSO baseline;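 active = at 10 µM dose, activation of 40% or more, normalized to positive control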
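System: CHO-CHOP luciferase reporter cell line; amount: 500 cells/well; buffer or medium: F12 medium containing 10% fetal bovine serum; incubation: 6 h compound exposure at 37 °C after overnight seeding; measured by: luciferase luminescence after 10 min with Steady-Glo reagent; evaluation: % reporter activation, DMSO baseline versus tunicamycin full activation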
CHOP inh = blocks CHOP induction under ER stress. CHO-K1 CHOP-promoter luciferase, tunicamycin-induced, 15-18 h. inhibition, % at 10 µM. hit rate 3.8% among 220,000. AID 2732;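 active = compounds that reduced the stress-induced luciferase reporter signal by more than about 70% of percent inhibition, limit read from the data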
Hep lipid drop = hepatic lipid droplet formation modulation. AML12 mouse hepatocytes, oleate lipid droplets, BODIPY imaging. inhibition, % at 6.5 µM. hit rate 0.4% among 240,000. AID 1656;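 active = lipid droplet intensity inhibited by at least 50%, with more than 500 cells counted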
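Assay system: AML12 hepatocytes (mouse) / Also added: 100 µM oleic acid challenge / Times: overnight treatment with compound plus oleate / Detection: high-content imaging of BODIPY-stained droplets and DAPI nuclei / Evaluation: % inhibition of lipid droplet signal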
ANO1 block = blocks the mouse calcium-activated chloride channel TMEM16A; Q8BHY3; HEK293 TMEM16A/YFP iodide influx fluorescence, ionomycin; normalized B-score (activity score, 25-100; higher = stronger inhibition) at 10 µM; hit rate 1.2% among 310,000; AID 588511;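 active = ratio plate-corrected score three or more library SD toward inhibition, starting fluorescence score within five deviations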;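 note: score derived from kinetic fluorescence span divided by baseline fluorescence per well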
CHOP confirm = confirmation of CHOP induction inhibitors; shares compounds with CHOP inh; CHO-CHOP promoter luciferase reporter, tunicamycin-induced, luminescence; inhibition, % at 10 µM; hit rate 45% among 2,100; AID 504437;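 active = mean of three repeat readings of reporter signal inhibition above a set limit, cut at about 70% in these data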
Of the large screens only hits and unclear results are named; the others gave an inactive call (follow-up assays come after a bar, where shown).

Oc1ccc(/C=N/N2CCN(C3c4ccccc4-c4ccccc43)CC2)c(O)c1	CHOP inh 100 | CHOP confirm 112
Cc1csc(NC(=O)CS(=O)(=O)Cc2ccccc2)n1	none
O=C(Nc1sc2c(c1C(=O)O)CCC2)c1ccco1	none (no result: Hep lipid drop)
Cc1ccc(NS(=O)(=O)c2cc(Br)cnc2N)c(Cl)c1	none (no result: CHOP inh)
CCc1ccc(-c2cc(C(=O)N3N=C(C(F)F)CC3(O)C(F)F)c3ccccc3n2)cc1 (stereo not given)	CHOP inh 110 (no result: Hep lipid drop) | CHOP confirm 113
CC(=O)c1cc2c(cc1NC(=O)CN1CCN(c3ccc(F)cc3)CC1)OCO2	CHOP inh 97 | CHOP confirm inactive
COc1cc(NC(=O)COc2ccccc2[N+](=O)[O-])ccc1NC(=O)c1cccs1	CHOP inh 104 (no result: UPR XBP1 act, UPR CHOP act, ANO1 block) | CHOP confirm 105
O=C(c1nnsc1S(=O)c1ccc(Cl)cc1)N1CCOCC1 (stereo not given)	CHOP inh 107 (no result: ANO1 block) | CHOP confirm inactive
COc1ccc(CC(=O)NNC2=Nc3cccc4cccc2c34)cc1	CHOP inh 100 | CHOP confirm inactive
CSCCC(NC(=O)c1ccccc1Br)C(=O)NCC(c1ccco1)N1CCCCC1 (stereo not given)	none (no result: CHOP inh, Hep lipid drop)
CNC(=O)c1ncoc1-c1ccc(Cl)cc1	none
COCCCNC(=O)c1ccc(-n2nc(C(F)(F)F)cc2-c2cccs2)cc1	none
C=CCc1cccc(/C=N/NC(=O)CCCNc2ccc(C)cc2)c1O	CHOP inh 97 (no result: UPR XBP1 act, UPR CHOP act) | CHOP confirm 75
C=CCc1ccccc1OCCSc1nc2ccc([N+](=O)[O-])cc2s1	none
O=C1c2sc3nc4ccccc4n3c2C(=O)N1c1ccccc1Cl	CHOP inh 106 | CHOP confirm inactive
Oc1ccc(/C=N/N2CCN(C3c4ccccc4-c4ccccc43)CC2)cc1	none
O=c1/c(=C/c2ccco2)sc2nc(-c3ccccc3Br)nn12	none (no result: Hep lipid drop)
CCOc1ccc(Cn2c3ccc(OC)cc3c3nc4ccccc4nc32)cc1	CHOP inh 106 (no result: UPR XBP1 act, UPR CHOP act) | CHOP confirm inactive
Cc1ccc(S(=O)(=O)N2CCC3(CC2)OCCO3)cc1	none (no result: CHOP inh)
CNC(=O)NC(=O)C(C)OC(=O)c1oc2ccccc2c1CSc1ccc(Cl)cc1 (stereo not given)	CHOP inh 98 | CHOP confirm 99
COc1ccccc1N1CCN(C(=S)NC(=O)/C=C/c2ccccc2)CC1	none
C=CCc1cccc(/C=N/NC(=O)CCC(=O)Nc2ccc(F)cc2)c1O	CHOP inh 102 | CHOP confirm inactive
C[C@H](NC(=O)c1nc[nH]c1C(=O)N[C@@H](Cc1ccccc1)C(=O)OC(C)(C)C)C(=O)OC(C)(C)C	CHOP inh 97 | CHOP confirm 100
CC1(NCC(O)COc2cccc3[nH]ccc23)CCC(C(C)(C)NC(=O)CBr)CC1 (stereo not given)	none (no result: UPR XBP1 act, TMEM16A act, UPR CHOP act, Hep lipid drop, ANO1 block)
CC(C)(C)OC(=O)NCCc1nnc(S(=O)(=O)Cc2ccc(Cl)cc2Cl)o1	CHOP inh 106 (no result: Hep lipid drop) | CHOP confirm 129
Cc1ccc(NC(c2ccccc2)c2nc3ccccc3[nH]c2=O)cc1 (stereo not given)	CHOP inh 102 | CHOP confirm inactive
O=C(Nc1cccnc1)c1ccc(COc2cc(Cl)ccc2Cl)o1	none (no result: Hep lipid drop)
CC(C)NC(=O)c1ccccc1NC(=O)/C=C/c1cccc([N+](=O)[O-])c1	CHOP inh 107 | CHOP confirm 111
CNC(=O)c1nnsc1S(=O)(=O)c1ccc(Cl)cc1	CHOP inh 107 (no result: ANO1 block) | CHOP confirm 114
CCOC(=O)c1c(CN2CCOCC2)n(-c2ccccc2)c2cc(Br)c(O)cc12	CHOP inh 99 (no result: Hep lipid drop) | CHOP confirm 95
Cc1csc(NC(=O)CSc2nnc(-c3ccc(Cl)cc3)n2N)n1	none
CCc1ccc(C(=O)Nc2ccc(OC)c(S(=O)(=O)N3CCCCC3)c2)cc1	none (no result: CHOP inh, Hep lipid drop, ANO1 block)
Clc1ccccc1CN1CCC(Cc2ccccc2)CC1	none
CC(C)C(=O)N1CCC(CN=Cc2c(O)n(C3CCCCC3)c(=O)n(C3CCCCC3)c2=O)CC1	CHOP inh 104 (no result: UPR XBP1 act, UPR CHOP act, Hep lipid drop, ANO1 block) | CHOP confirm 118
FC(F)C(F)(F)C(F)(F)C(F)(F)c1cc(-c2ccccc2)n[nH]1	CHOP inh 106, ANO1 block 100 | CHOP confirm 111
FC(F)Sc1ccc(NC(=S)NCC2CCCCC2)cc1	CHOP inh 106, ANO1 block 100 (no result: Hep lipid drop) | CHOP confirm inactive
COc1ccc(C(=O)Nc2nnc(Cc3ccc(OC)c(OC)c3)s2)cc1	none (no result: CHOP inh)
Cn1nc(-c2ccccc2)cc1NC(=O)Nc1ccc(C(C)(C)C)cc1	CHOP inh 105 | CHOP confirm 81
